High-throughput results (PubChem BioAssay)
TLR9-MyD88 inh – inhibitors of TLR9-MyD88 association in cells, primary screen, cell-based, CHO, BLA complementation, fluorescence | CCF4 FRET ratio | inhibition, % at 4.98 µM | hit rate 0.21% among 340,000 | AID 504734, 2011;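 active = inhibition above the mean over all tested compounds plus 3 SD, cut at about 21% in these data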;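 also: 0% = DMSO only wells and 100% = clavulanate BLA inhibitor control wells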
TLR4-MyD88 BLA – inhibitors of TLR4-MyD88 association in cells, primary screen, cell-based, HeLa CL3-4, BLA complementation, FRET ratio; HeLa CL3-4 TLR4/MyD88 BLA complementation; inhibition, % at 8.4 µM; hit rate 0.18% among 200,000; in the data active = inhibition above about 25%;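 also: 0% = vehicle and 100% = reference inhibitor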
NOD2 RIPK2 PPI – NOD2-RIPK2 binding disruptors in cells, primary screen, fluorescence, CHO cells, BLA complementation. Receptor-interacting serine/threonine-protein kinase 2 (Homo sapiens), O43353. CCF4 ratio. inhibition, % at 4.98 µM. hit rate 0.38% among 360,000. AID 624267, 2012; in the data active = inhibition above about 21%;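 also: 0% = vehicle only and 100% = reference blocker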
MIN6 prolif – inducers of MIN6 beta-cell proliferation, primary screen, ATP luminescence, uHTS; MIN6 cells proliferation, ATPlite luminescence, 48 h; cells starved in 0.2% serum; 100% = growth in 10% serum; proliferation, % at 10 µM; hit rate 0.29% among 330,000; AID 2380, 2010;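 active = compounds whose signal lies at least 3.5 SD above the mean of all wells on their plate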;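 also: 0% = DMSO-treated cells in low-serum medium and 100% = 10% serum control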
MC4R antagonist – MC4R antagonists of cAMP signaling, primary screen, cell-based, TR-FRET, antagonist arm of biased-ligand search | hit rate 0.48% among 360,000 | inhibition, % at 6.5 µM | MC4R-expressing cells, MTII-stimulated cAMP, LANCE TR-FRET | Melanocortin receptor 4 (Homo sapiens), P32245;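 active = inhibition above its plate's cutoff, the mean of tested wells on that plate plus 3 SD, cut at about 29% in these data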;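 also: 0% = Melanotan II alone and 100% = Melanotan II plus saturating MCL0020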
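Assay system: U2OS-MC4R stable cell line; Also added: Melanotan II; Technique: Eu-cAMP/anti-cAMP TR-FRET, emission 671 nm; Times: 30-min compound, 1-h challenge, 1-h detection, room temperature.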
MC4R ag barr – MC4R agonists recruiting beta-arrestin, primary screen, cell-based, luminescence, agonist arm of biased-ligand search | Melanocortin receptor 4 (Homo sapiens), P32245 | U2OS MC4R beta-arrestin complementation; percent of melanotan II response, DMSO zero | activation, % at 8.9 µM | hit rate 0.98% among 360,000 | AID 540308, 2011;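 active = activation above a per-plate cutoff, the mean activation of sample wells on that plate plus 3 SD, cut at about 8% in these data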
MC4R barr ag – MC4R beta-arrestin agonists, retest, confirmation, cell-based, luminescence, U2OS. shares compounds with MC4R ag barr. U2OS MC4R beta-arrestin recruitment; scaled DMSO 0%, Melanotan II 100%. activation, % at 8.9 µM. hit rate 31% among 2,400;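 active = mean activation across replicates above the hit cutoff set in the earlier primary screen, cut at about 8% in these data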
MOR-DOR barr ag – agonists of MOR-DOR heterodimerization, counter-screen for MC4R biased agonist project, cell-based, luminescence | shares compounds with MC4R ag barr | U2OS PathHunter beta-arrestin, beta-gal luminescence; percent of deltorphin B response, DMSO zero | activation, % at 9.2 µM | hit rate 5.8% among 2,400;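 active = mean activation across replicates exceeds the hit threshold derived in the earlier primary screen, cut at about 18% in these data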;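 also: 100% = deltorphin B at 0.9 µM final and 0% = DMSO alone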
Target sequence (P35372 whole entry, looked up): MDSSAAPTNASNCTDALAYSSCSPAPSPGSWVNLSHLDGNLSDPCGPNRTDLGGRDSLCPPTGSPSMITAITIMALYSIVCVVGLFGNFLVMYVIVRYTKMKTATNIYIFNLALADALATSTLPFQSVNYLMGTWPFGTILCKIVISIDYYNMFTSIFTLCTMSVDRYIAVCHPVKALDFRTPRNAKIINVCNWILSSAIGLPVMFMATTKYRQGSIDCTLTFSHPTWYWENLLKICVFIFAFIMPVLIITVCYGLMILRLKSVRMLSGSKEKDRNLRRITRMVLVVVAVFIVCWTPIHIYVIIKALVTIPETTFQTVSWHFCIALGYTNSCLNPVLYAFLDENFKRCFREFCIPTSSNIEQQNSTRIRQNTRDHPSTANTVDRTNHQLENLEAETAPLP
Target sequence (P41143 whole entry, looked up): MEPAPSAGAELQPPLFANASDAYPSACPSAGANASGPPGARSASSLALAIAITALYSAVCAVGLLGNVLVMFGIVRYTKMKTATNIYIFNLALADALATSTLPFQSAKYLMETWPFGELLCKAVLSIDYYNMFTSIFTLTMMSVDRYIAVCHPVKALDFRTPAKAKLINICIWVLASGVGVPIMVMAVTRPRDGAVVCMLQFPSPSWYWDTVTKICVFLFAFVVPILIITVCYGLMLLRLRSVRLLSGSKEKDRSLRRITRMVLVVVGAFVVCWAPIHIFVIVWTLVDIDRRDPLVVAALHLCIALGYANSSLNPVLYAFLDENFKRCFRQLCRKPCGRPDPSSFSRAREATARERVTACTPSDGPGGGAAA
Active calls of the source: *; . = no result shown. Compounds with a hit are over-represented: about 2.1% of the library has one in this group of screens.

SMILES	TLR9-MyD88 inh	TLR4-MyD88 BLA	NOD2 RIPK2 PPI	MIN6 prolif	MC4R antagonist	MC4R ag barr	MC4R barr ag	MOR-DOR barr ag
C#CCOCCOCCOCCNc1nc(N2CCN(C(=O)CCCCCCCCCCNC(=O)Cn3cc(C[C@@H](C)O)nn3)CC2)nc(N2CCN(C(=O)CCCCCCCCCCNC(=O)[C@H](CCCCN)n3cc(CCCC(=O)O)nn3)CC2)n1	-2.2	.	-9.1	-3.0	3.0	1.1	.	.
Cc1nn(CC(=O)N2CCN(c3ccccc3)CC2)c(=O)c2cccn12	6.8	.	6.2	-1.1	-4.8	0.5	.	.
CCN(CC)Cc1c(C(=O)N/N=C/c2ccncc2)nnn1-c1nonc1N	0.7	.	-1.3	-4.6	8.8	-0.8	.	.
C(=N\Nc1ccccn1)/c1ccc2c(c1)OCCO2	9.2	8.1	2.7	-2.2	-3.3	-4.7	.	.
CN(C)CCNC(=O)c1sc2nc(-c3ccccc3)cc(C(F)(F)F)c2c1N	10.5	.	17.0	-4.7	-3.3	4.7	.	.
Cc1ccc2nc(SCC(=O)Nc3cc(C)on3)c(C)cc2c1	1.3	.	0.8	2.8	-0.8	11.1*	6.8	4.7
COc1cc2nc(Nc3ccc(C)c(Cl)c3)nc(N)c2cc1OC	-9.0	.	-4.1	-5.2	0.1	10.8*	18.4*	12.5
O=C(CCN1C(=O)/C(=C\c2ccccc2)SC1=S)NNC(=O)c1cccnc1	0.2	6.9	-5.8	-3.1	1.2	21.1*	5.1	0.8
COc1ccc(N2CC(O)=C(c3nc(-c4ccccc4)cs3)C2=N)cc1	2.1	.	-9.6	-2.0	8.3	19.1*	7.5	3.6
CSc1cc(-c2ccccc2)n(C)c(=O)c1C#N	8.3	-6.6	-10.7	-3.3	-4.4	11.6*	1.4	3.3
COc1ccc(Nc2nnc(SCC(=O)N3CCCC3)s2)cc1	-3.8	-3.2	-5.2	-1.1	3.5	-0.9	.	.
CC1CCC(NC(=O)c2cc3c(s2)CCCC3)CC1 (configuration not stated)	9.0	.	1.4	-3.5	10.3	-0.5	.	.
O=C(CSc1ccccc1)Nc1ccc(C(=O)Nc2ccc(O)cc2)cc1	13.9	-0.5	-0.3	-2.4	5.3	28.5*	15.4*	4.5
CCCCCc1c2c(cc(O)c1C(=O)O)OC(=O)c1c(cc(OC)cc1C(=O)CCCC)O2	2.3	0.9	-18.3	-5.3	23.6	11.4*	4.4	2.5
COc1ccc(-c2csc3nc(C)nc(N4CCCCC4)c23)cc1OC	-6.8	9.7	-2.4	-3.9	4.7	9.6*	-0.7	4.3
COc1ccc(C(=O)NCC2(c3ccc(OC)c(OC)c3)CCCC2)c(OC)c1	-4.3	.	-9.8	1.4	3.0	0.2	.	.
Cc1cc(=O)oc2cc(OC(C)C(=O)NCC3CCC(C(=O)O)CC3)c(Cl)cc12 (configuration not stated)	-9.4	.	-1.1	-1.6	13.4	-2.7	.	.
COc1ccc(NC(=O)C2(C)CCN2C(=O)Cc2ccc(Cl)cc2Cl)cc1OC (configuration not stated)	.	.	-1.5	.	-1.8	-1.6	.	.
COc1ccc(Cn2c(SCc3cc(C)ccc3C)nc3cc(OC)c(OC)cc3c2=N)cc1	4.3	3.7	4.1	-6.2	9.9	21.3*	7.5	20.0*
CN(Cc1ccc(Cl)c(Cl)c1)C(=O)c1ccccc1SCC(=O)N1CCCC1	-5.0	.	-9.2	3.4	19.8	-3.0	.	.
O=C(/C=C/c1ccc(Cl)c(C(F)(F)F)c1)N1CCN(c2ccccn2)CC1	-5.5	.	2.4	-2.7	2.4	0.0	.	.
